Experiments:
HT-22 [1] = assay: Inhibition of mPTP in mouse HT22 cells assessed as reduction in amyloid beta-induced mitochondrial membrane damage at 10 uM incubated for 10 mins prior to amyloid beta-challenge measured every 1 hr for 3 hrs by JC-1 based fluorometric analysis; type: cell-based; parameters: scale not given: the % may be the effect or the level left
Method in brief: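 HT-22 cells, 30,000 per well, seeded a day earlier, loaded with 7.5 μM JC-1 (final) in phenol red-free Opti-MEM for 1 h 15 min at 37 °C, then PBS-washed. Compound solution at 10 μM for 10 min at 37 °C, then amyloid beta 1–42 solution at 10 μM. Red (ex/em 530/580) and green (485/530) fluorescence read hourly for 3 h. Green/red ratio change normalised to vehicle as 100%.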

HT-22 [2] = assay: Neuroprotective activity against in mouse HT22 cells assessed as inhibition of amyloid beta-induced toxicity at 10 uM incubated for 10 mins prior to amyloid beta-challenge measured after 24 hrs by MTT assay; type: functional
Method in brief: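 HT-22 mouse hippocampal cells (DMEM, 10% FBS), 5000 per well, seeded a day before. Compound solution at 10 μM added 10 min before amyloid beta 1–42 solution at 10 μM, then 24 h at 37 °C. MTT 2 h, then acidified Triton/isopropanol for 1 h at RT, A570. Vehicle subtracted; % inhibition versus Aβ-treated vehicle; viability from wells without Aβ.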

HT-22 [3] = assay: Inhibition of mPTP in mouse HT22 cells assessed as recovery in amyloid beta-suppressed ATP level at 5 uM incubated for 10 mins prior to amyloid beta-challenge measured for 7 hrs relative to control; type: cell-based; parameters: scale not given: the % may be the effect or the level left
Method in brief: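 HT-22 mouse hippocampal cells, grown in DMEM with 10% FBS at 37 °C and 5% CO2, were seeded the day before. Compound (10 µM solution) added 10 min before amyloid beta 1-42 (10 µM solution), then 7 h at 37 °C. Lysates normalised to equal protein by BCA, and ATP measured with a luciferase kit. % recovery is relative to the amyloid-treated vehicle. Viability is from ATP without amyloid beta.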

[4] = Cytotoxicity against mouse […] cells assessed as cell viability at 5 uM; type: cell-based; conditions: read-out: Activity
[5] = Cytotoxicity against mouse […] cells assessed as cell viability at 10 uM after 24 hrs by MTT assay; type: cell-based; conditions: read-out: Activity

| Compound | Activity (HT-22 [1]) [%] | further results |
| --- | --- | --- |
| FC(F)(F)c1cccc(COc2ccccc2/C=N/OC2CN3CCC2CC3)c1 (stereo not given) | 90 |  |
| C(=N\OC1CN2CCC1CC2)/c1cccc(OCc2ccccc2)c1 (stereo not given) | 121 |  |
| FC(F)(F)c1ccc(COc2ccccc2/C=N/OC2CN3CCC2CC3)cc1 (stereo not given) | 85 |  |
| Clc1ccccc1COc1ccccc1/C=N/OC1CN2CCC1CC2 (stereo not given) | 88 |  |
| NC(=O)CN1CCCC1=O [PIRACETAM] | 40 | inhibition at 10 µM (HT-22 [2]): 29%; Activity (HT-22 [3]): 127%; viability at 5 µM [4]: 88%; viability at 24 h, 10 µM [5]: 132% |
| COc1ccccc1/C=N/OC1CCN(C)C1 (stereo not given) | 147 |  |
| CN1CCC(O/N=C/c2ccccc2OCc2ccc(Cl)cc2Cl)C1 (stereo not given) | 18 | Activity (HT-22 [3]): -9%; viability at 5 µM ([4]; HT22 cells): 90% |
| Clc1ccc(COc2ccccc2/C=N/OC2CN3CCC2CC3)cc1Cl (stereo not given) | 77 |  |
| Fc1ccc(COc2ccccc2/C=N/OC2CN3CCC2CC3)cc1 (stereo not given) | 93 |  |
| Fc1cccc(COc2ccccc2/C=N/OC2CCN(Cc3ccccc3)C2)c1 (stereo not given) | 42 | Activity (HT-22 [3]): -201%; viability at 5 µM ([4]; HT22 cells): 74% |
| C(=N\OC1CN2CCC1CC2)/c1cccc(Oc2ccccc2)c1 (stereo not given) | 138 |  |
| COc1ccccc1/C=N/OC1CCCN(C)C1 (stereo not given) | 257 |  |
| COc1ccc(COc2ccccc2/C=N/OC2CN3CCC2CC3)cc1 (stereo not given) | 96 |  |
| Brc1ccccc1/C=N/OC1CN2CCC1CC2 (stereo not given) | 93 |  |
| COc1ccccc1/C=N/OC1CN2CCC1CC2 (stereo not given) | 71 |  |
| Fc1ccccc1COc1ccccc1/C=N/OC1CN2CCC1CC2 (stereo not given) | 82 |  |
| C(=N\OC1CN2CCC1CC2)/c1ccccc1Oc1ccccc1 (stereo not given) | 84 |  |
| CC(C)N1CCC(O/N=C/c2cccc(C(F)(F)F)c2)C1 (stereo not given) | 54 |  |
| FC(F)(F)c1ccccc1COc1ccccc1/C=N/OC1CN2CCC1CC2 (stereo not given) | 91 |  |
| Fc1ccccc1/C=N/OC1CN2CCC1CC2 (stereo not given) | 96 |  |
| Fc1cccc(COc2ccccc2/C=N/OC2CN3CCC2CC3)c1 (stereo not given) | 75 |  |
| CN1CCC(O/N=C/c2cccc(C(F)(F)F)c2)C1 (stereo not given) | 108 |  |
| COc1ccccc1/C=N/OC1CCN(Cc2ccccc2)C1 (stereo not given) | 81 |  |
| CC(C)N1CCC(O/N=C/c2ccccc2OCc2ccc(Cl)c(Cl)c2)C1 (stereo not given) | 95 |  |
| CN1CCCC(O/N=C/c2ccccc2OCc2cccc(F)c2)C1 (stereo not given) | 32 | Activity (HT-22 [3]): 9%; viability at 5 µM ([4]; HT22 cells): 136% |

Source: ChEMBL document CHEMBL2331084, “Synthesis and evaluation of oxime derivatives as modulators for amyloid beta-induced mitochondrial dysfunction” (Eur J Med Chem, 2013)
